Test results from the RNAGym collection of RNA variant scans (doi:10.1126/science.aae0568).
Fewer inactive variants are shown than the library holds.

B1: tRNA (parent)
chain: GUUCCGUUGGCGUAAUGGUAACGCGUCUCCCUCCUAAGGAGAAGACUGCGGGUUCGAGUCCCGUACGGAACG

Variants of: B1
Assay: yeast fitness relative to wild type (ratio to wild type); higher = fitter; tRNA-Arg(CCU), competitive growth, 37 C, YPD
How it was run: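 The tRNA-Arg(CCU) gene variants were made by chemical synthesis with a 3% per-site mutation rate at 69 sites and inserted at the native genomic locus of Saccharomyces cerevisiae. After pooling, the strains were competed in YPD at 37°C for 24 hours in six parallel replicates. Gene amplicons from the start population and each end population were read by 100-nucleotide paired-end sequencing, and Darwinian fitness relative to wild type was taken from genotype frequency changes. Genotypes needed ≥ 100 starting reads, and estimates < 0.5 were set to 0.5.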
With U13A C31A G44A A57G A65C A70U the yeast fitness was no more than 0.5. In the case of U13A C31G A42G, the yeast fitness is reported as 0.699. For U13A C31G C33U A37C A65U, the yeast fitness was no more than 0.5. Variant U13A C31G C34A has a yeast fitness of 0.624. U13A C31G C46G A69U gave a yeast fitness of 0.624. For U13A C33A A36U, the yeast fitness was 0.544. With U13A C33A A36U G68C the yeast fitness was no more than 0.5. Work on U13A C33A U54C yielded a yeast fitness of no more than 0.5. For U13A C33G, the yeast fitness was 0.741. Work on U13A C33G A36G C49A yielded a yeast fitness of no more than 0.5. U13A C33G C55A showed a yeast fitness of no more than 0.5. U13A C33G U54A U59A gave a yeast fitness of no more than 0.5. With U13A C33U A42G G52C A65G the yeast fitness was no more than 0.5. U13A C33U A45C C46G A69U showed a yeast fitness of 0.579. U13A C34G C61U gave a yeast fitness of no more than 0.5. Work on U13A C34G U54A yielded a yeast fitness of 0.609. Variant U13A C34U has a yeast fitness of 0.58. Work on U13A C34U A40U A65C yielded a yeast fitness of no more than 0.5. With U13A C46A the yeast fitness was 0.979. For U13A C46A A69C, the yeast fitness was 0.722. U13A C46A G48C gave a yeast fitness of 1.08. For U13A C46A U64C, the yeast fitness was 0.609. Work on U13A C46G U53C C62U A69C yielded a yeast fitness of no more than 0.5. In the case of U13A C49A G63A, the yeast fitness is reported as no more than 0.5. In the case of U13A C49G, the yeast fitness is reported as 1.01. In the case of U13A C55U, the yeast fitness is reported as 0.626. U13A C55U A70C gave a yeast fitness of 0.571. Variant U13A C55U G58A U59C C62U has a yeast fitness of no more than 0.5. U13A C60G G67A showed a yeast fitness of no more than 0.5. For U13A C60U, the yeast fitness was 0.699. For U13A C60U A69U, the yeast fitness was 0.62. U13A C61A showed a yeast fitness of 0.706. Variant U13A C61A C62U C66U has a yeast fitness of no more than 0.5. U13A C61A G68A showed a yeast fitness of no more than 0.5. Work on U13A C61G A70G yielded a yeast fitness of 0.6. Variant U13A C61U has a yeast fitness of 0.786. Variant U13A C61U A65G has a yeast fitness of 0.71. U13A C61U A70G gave a yeast fitness of 0.633. With U13A C61U A70U the yeast fitness was 0.708. Work on U13A C62A yielded a yeast fitness of 0.668. In the case of U13A C62G, the yeast fitness is reported as 0.78. Variant U13A C66A has a yeast fitness of 0.619. U13A G17A showed a yeast fitness of 0.764. Work on U13A G17C C31A yielded a yeast fitness of 0.623. U13A G18C A36G G41C showed a yeast fitness of 0.706. With U13A G18C A36G G41C A65C the yeast fitness was 0.544. In the case of U13A G18C A36G G41C U47A, the yeast fitness is reported as no more than 0.5. With U13A G18C C27U A40G G41A A45U the yeast fitness was no more than 0.5. Variant U13A G18C C27U A65G has a yeast fitness of no more than 0.5. For U13A G18C C27U U54C A57U, the yeast fitness was 0.561. With U13A G18C U26A the yeast fitness was no more than 0.5. U13A G23A showed a yeast fitness of 0.659. U13A G23A A36C G38A A65G showed a yeast fitness of no more than 0.5. U13A G23A G67C showed a yeast fitness of 0.535. Variant U13A G23A U35G U59C has a yeast fitness of 0.528. In the case of U13A G23C, the yeast fitness is reported as 0.57. With U13A G23C A70C the yeast fitness was 0.667. Work on U13A G23C C24G A70G yielded a yeast fitness of no more than 0.5. For U13A G23C C24G G50A, the yeast fitness was no more than 0.5. In the case of U13A G23C C27G, the yeast fitness is reported as 0.504. Work on U13A G23C C61A C62A yielded a yeast fitness of 0.726. For U13A G23C U32G C49U A69U, the yeast fitness was no more than 0.5. Variant U13A G25A has a yeast fitness of 1.01. U13A G25C A45G A57G showed a yeast fitness of no more than 0.5. Work on U13A G25C C27A C30G A40C C60U C66G yielded a yeast fitness of no more than 0.5. Variant U13A G38C has a yeast fitness of 0.619. In the case of U13A G38C A69C, the yeast fitness is reported as 0.524. With U13A G39A A45G U54A the yeast fitness was no more than 0.5. U13A G39C gave a yeast fitness of 0.779. Variant U13A G41A A42C G50C A70G has a yeast fitness of no more than 0.5. In the case of U13A G41A A45C, the yeast fitness is reported as 0.552. U13A G41A G48A U53C gave a yeast fitness of no more than 0.5. U13A G41A U64C A70G showed a yeast fitness of no more than 0.5. For U13A G41C A42G G67A, the yeast fitness was no more than 0.5. Variant U13A G44C has a yeast fitness of 0.94. Variant U13A G48A G67C has a yeast fitness of 0.608. With U13A G48C the yeast fitness was 1.1. U13A G50U showed a yeast fitness of 0.838. U13A G51C showed a yeast fitness of 0.58. Work on U13A G56A C61G A70G yielded a yeast fitness of no more than 0.5. U13A G56C A65C gave a yeast fitness of no more than 0.5. Work on U13A G58C yielded a yeast fitness of 0.853. U13A G58C A69U showed a yeast fitness of 1.04.
